Results on 20 compounds are retold here after ChEMBL document CHEMBL1145161, “Inhibitors of Trypanosoma cruzi trypanothione reductase revealed by virtual screening and parallel synthesis” (J Med Chem, 2005).

pKi: −log10 of the molar value. Bounds are passed on as bounds.

The target in test [1] is Trypanothione reductase (Trypanosoma cruzi) (UniProt P28593). The experiment in a line: Inhibitory activity (100 uM) against recombinant Trypanosoma cruzi trypanothione reductase was determined in presence of Trypanothione disulfide (40 uM). The gist of the method:
(§1)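 Recombinant T. cruzi TR, 10–15 mU, in 40 mM Hepes, 1 mM EDTA, pH 7.5, 25 °C, 100 μM NADPH; activity at fixed TS2 (40 or 110 μM) without and with 100 μM inhibitor; TS2 starts reaction, A340 decrease monitored; DMSO controls where needed. Inhibitor stocks 4 mM in DMSO or water.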

For test [2] the target is unchanged. The experiment in a line: Inhibitory activity (100 uM) against recombinant Trypanosoma cruzi trypanothione reductase was determined in presence of Trypanothione disulfide (110 uM). In a few lines:
as §1

For test [3], the target named is T1, Glutathione reductase, mitochondrial (Homo sapiens) (UniProt P00390).
T1 sequence (whole entry): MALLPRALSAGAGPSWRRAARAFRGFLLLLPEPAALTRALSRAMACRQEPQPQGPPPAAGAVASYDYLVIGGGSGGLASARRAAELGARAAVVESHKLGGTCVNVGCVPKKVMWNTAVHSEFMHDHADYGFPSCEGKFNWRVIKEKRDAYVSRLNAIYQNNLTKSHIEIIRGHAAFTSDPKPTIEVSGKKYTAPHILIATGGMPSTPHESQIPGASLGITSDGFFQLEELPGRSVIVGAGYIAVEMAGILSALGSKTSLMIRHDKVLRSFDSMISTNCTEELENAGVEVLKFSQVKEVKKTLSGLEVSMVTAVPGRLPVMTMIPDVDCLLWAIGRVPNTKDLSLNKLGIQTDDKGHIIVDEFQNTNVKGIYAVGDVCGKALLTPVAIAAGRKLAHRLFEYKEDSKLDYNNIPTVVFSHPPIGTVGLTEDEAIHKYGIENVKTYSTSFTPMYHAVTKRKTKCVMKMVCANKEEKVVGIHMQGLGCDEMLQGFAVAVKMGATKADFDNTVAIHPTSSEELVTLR
Put plainly: (§2) Inhibitory constant against human glutathione reductase. The gist of the method: (§3)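 Human GR kinetics in phosphate/KCl/EDTA buffer pH 6.9 at 25 °C, 100 μM NADPH, 5–10 mU GR; GSSG varied (40–1000 μM) at two fixed inhibitor levels, 120 and 240 μM; DMSO controls.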

Test [4] has as its target T1, Glutathione reductase, mitochondrial (Homo sapiens). The experiment in a line: Inhibitory activity against human Glutathione reductase relative to GSSG (100 uM).
Test [5] addresses T2, Trypanothione reductase (Trypanosoma cruzi, UniProt P28593). Put plainly: Competitive inhibitory constant against recombinant Trypanosoma cruzi trypanothione reductase was determined photometrically at 25 degree C in TR assay buffer (40 mM Hepes, 1 mM EDTA, pH 7.5). In a few lines:
(§4)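 Spectrophotometric TR assay at 25 °C, 40 mM Hepes, 1 mM EDTA, pH 7.5; 100 μM NADPH, 10–15 mU TR; reaction started with TS2, A340 decrease followed. TS2 varied at several fixed inhibitor concentrations (e.g. 5, 10, 20 μM); Ki from slopes and x-axis intercepts of Lineweaver–Burk plots, Dixon plots also used; data at least in duplicate.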

In test [6] the target is T2, Trypanothione reductase. Put plainly: (§5) Inhibitory constant against recombinant Trypanosoma cruzi trypanothione reductase was determined photometrically at 25 degree C in TR assay buffer (40 mM Hepes, 1 mM EDTA, pH 7.5). The gist of the method:
as §4

Test [7] concerns the target Trypanothione reductase (Trypanosoma cruzi) (UniProt P28593). The description is as §5. The gist of the method: as §4
The target of test [8] is T3, Glutathione reductase, mitochondrial (Homo sapiens, UniProt P00390).
T3 sequence (P00390 whole entry): T1 sequence (whole entry)
The test is described as §2. In a few lines:
as §3

Test [9] concerns the target T1, Glutathione reductase, mitochondrial (Homo sapiens). Put plainly: Percent inhibition of human glutathione reductase at 100 uM relative to 100 uM GSSG.

T2 sequence (P28593 whole entry): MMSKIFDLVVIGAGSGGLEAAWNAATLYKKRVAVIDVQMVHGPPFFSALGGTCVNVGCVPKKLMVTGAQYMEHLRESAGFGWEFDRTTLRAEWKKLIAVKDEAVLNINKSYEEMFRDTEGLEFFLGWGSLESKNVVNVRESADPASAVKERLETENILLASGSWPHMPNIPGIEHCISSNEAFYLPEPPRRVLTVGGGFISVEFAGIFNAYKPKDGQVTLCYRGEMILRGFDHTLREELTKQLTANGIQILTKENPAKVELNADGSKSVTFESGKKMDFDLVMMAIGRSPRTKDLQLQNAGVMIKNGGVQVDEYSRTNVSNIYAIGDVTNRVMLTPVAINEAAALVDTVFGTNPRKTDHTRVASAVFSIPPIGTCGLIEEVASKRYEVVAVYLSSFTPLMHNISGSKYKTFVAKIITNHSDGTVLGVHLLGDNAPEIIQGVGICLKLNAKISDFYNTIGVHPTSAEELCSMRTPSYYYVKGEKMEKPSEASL
Sequence of Trypanothione reductase (Trypanosoma cruzi) (P28593 whole entry, looked up): as the sequence (P28593 whole entry) above

One may read the inhibition as the drop in the measured response relative to a control, in per cent. As to `N=C(Nc1ccc(Oc2ccc(NC(=N)c3cccs3)cc2)cc1)c1cccs1`, the inhibition came out at 11% in [1] and 12% in test [2].
For `N=C(NCCCCCCNC(=N)NC(=N)Nc1ccc(Cl)cc1)NC(=N)Nc1ccc(Cl)cc1`, in test [3], the Ki' was 210 µM.
On to `N=C(NCCc1cccnc1)c1cccs1`, for which the inhibition in test [1] and in test [2] was less than 10% each time.
As usually defined, the pKi is the negative decadic logarithm of the Ki, by convention in mol/L. For the compound `N=C(CCCCCCCC(=N)NCC#Cc1ccccc1)NCC#Cc1ccccc1`, the inhibition is 5% in test [4], 80% in test [1] and 69% in test [2]. Further, the negative logarithm of the Ki (pKi) in test [5] was 5.22.
As to `CN1CCN(CCC/N=C(\N)c2cccs2)CC1`, the inhibition in test [1] and in test [2] was less than 10% in each case.
For the compound `O=C(Cc1cccc2ccccc12)NCCNC(=O)C1(NC(=O)C(=O)c2ccc([N+](=O)[O-])cc2)CCNCC1`, the pKi in test [6] is 5.21. Moreover, in test [7], the Ki' worked out at 8.5 µM.
With `[H]/N=C(\N/C(=N/[H])NCCCCCCNC(=N)NC(=N)Nc1ccc(Cl)cc1)Nc1ccc(Cl)cc1` [CHLORHEXIDINE], the negative logarithm of the Ki (pKi) in [8] was 3.72; in [6] it was 5.70.
Take `COc1cc(C(=N)NCCCCCCCCN=C(N)c2ccc(OCc3ccccc3)c(OC)c2)ccc1OCc1ccccc1`: the Ki' in test [7] came to 47 µM. The inhibition in test [1] came to 92%; in test [2], 85%.
Regarding `COc1cc(C(=N)Nc2ccc(Oc3ccc(NC(=N)c4ccc(OCc5ccccc5)c(OC)c4)cc3)cc2)ccc1OCc1ccccc1`, the Ki' in [7] stood at 22 µM. Also, the inhibition in [4] came out at 45%; in test [1], 95%; in test [2], 90%.
As for `COc1cc(C(=N)NC2CCC(CC3CCC(/N=C(\N)c4ccc(OCc5ccccc5)c(OC)c4)CC3)CC2)ccc1OCc1ccccc1` (stereo not given), in [6], the negative-log Ki (pKi) was 5.70. The Ki' in test [7] was determined as 16 µM. Moreover, the inhibition in [9] is 35%; in [1], 94%; in [2], 97%.
On to `N=C(NCCc1cccnc1)c1sccc1Br`, for which the inhibition in [1] was 14%; in [2], 15%.
On the same counts, the results for `CN1CCN(CC/N=C(\N)c2ccc3[nH]ccc3c2)CC1` are 39% and 31%.
On the same counts, the results for `N=C(NC1CCC(CC2CCC(NC(=N)c3cnccn3)CC2)CC1)c1cnccn1` (stereo not given) are less than 10% and less than 10%.
For `N=C(NCCOCCOCCNC(=N)c1cccs1)c1cccs1` the same measures were 14% and less than 10%.
`CN1CCN(CCC/N=C(\N)c2sccc2Br)CC1`: the inhibition in [1] and in test [2] was less than 10% throughout.
For `N=C(NC1CCC(CC2CCC(NC(=N)c3cccs3)CC2)CC1)c1cccs1` (stereo not given), the inhibition worked out at 17% in test [1] and 16% in test [2].
Regarding `COc1cc(C(N)=Nc2ccc(Oc3ccc(N=C(N)c4ccc(OCc5ccccc5)c(OC)c4)cc3)cc2)ccc1OCc1ccccc1`, the pKi in [6] is 5.70.
Regarding `N=C(NCCOCCOCCNC(=N)c1cnccn1)c1cnccn1`, the values for the inhibition in test [1] and in test [2] were 11% and less than 10%, respectively.
For `N=C(NCCCCCCCCNC(=N)c1cccs1)c1cccs1` the same measures were 15% and less than 10%.
With `COc1cc(C(=N)NCCCCCCCCNC(=N)c2ccc(OCc3ccccc3)c(OC)c2)ccc1OCc1ccccc1`, in test [6], the negative logarithm of the Ki (pKi) was 5.30.
